In ChEMBL document CHEMBL4725466, “Discovery and SAR of Novel Disubstituted Quinazolines as Dual PI3Kalpha/mTOR Inhibitors Targeting Breast Cancer” (ACS Med Chem Lett, 2020):
pIC50: −log10 of the molar value. Converted amounts (≈) assume the structure as drawn. The source made the active and inactive calls. The calls are words filed in the database; no cut-off is given here.

Legend:
[1] = Cytotoxicity against human primary fibroblasts assessed as cell viability at 10 uM after 48 hrs by celltiter-glo 2D luminescent assay relative to control; assay type: cell-based, Fibroblast; conditions: read-out: Activity
Outline: (§1)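 2D CellTiter-Glo luminescent viability screen, single 10 μM compound concentration, in MDA-MB-468, MDA-MB-231 and MCF7 breast cancer cells and in normal human dermal fibroblasts; output reported as percent of viable cells.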

[2] = Half life in CD1 mouse liver microsomes at 1 uM incubated for 60 mins under shaking condition by LC-MS/MS analysis; assay type: ADME, Microsome
Outline: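 Metabolic stability in mouse liver microsomes with test compound at 1 μM; result expressed as t1/2 (min).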

[3] = Kinetic aqueous solubility of compound in 2% DMSO/Phosphate buffer saline incubated for 90 mins under shaking condition by; assay type: physicochemical; conditions: 2% DMSO/phosphate buffered saline, read-out: Kinetic_solubility
Outline: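 Maximum kinetic aqueous solubility measured in 2% DMSO/phosphate-buffered saline, pH 7.4.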

MDA-MB-468 = assay: Antiproliferative activity against human MDA-MB-468 cells assessed as cell viability at 10 uM after 48 hrs by celltiter-glo 2D luminescent assay relative to control; assay type: functional; conditions: read-out: Activity; outline: as §1
MCF7 [4] = assay: Antiproliferative activity against human MCF7 cells assessed as reduction in cell viability after 48 hrs by celltiter-glo 3D luminescent assay; assay type: functional, cell-based; conditions: MCF7, 48 h
Outline: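 MCF7 cells grown in 3D culture, viability read by CellTiter-Glo 3D luminescence; dose–response curves run up to 15 μM to derive IC50.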

MCF7 [5] = assay: Antiproliferative activity against human MCF7 cells assessed as cell viability at 10 uM after 48 hrs by celltiter-glo 2D luminescent assay relative to control; assay type: functional; conditions: read-out: Activity; outline: as §1
[6] = target: Serine/threonine-protein kinase mTOR (Homo sapiens, UniProt P42345); assay: Inhibition of human mTOR at 10 uM using 4EBP1 as substrate after 120 mins by [gamma-33P]-ATP assay
Outline: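 Single-point kinase screen by HotSpot radioisotope filter binding assay; compound at 10 μM with 10 μM ATP, reported as percent inhibition of PI3Kα and mTOR.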

MDA-MB-231 = assay: Antiproliferative activity against human MDA-MB-231 cells assessed as cell viability at 10 uM after 48 hrs by celltiter-glo 2D luminescent assay relative to control; assay type: functional; conditions: read-out: Activity; outline: as §1
[7] = target: PI3-kinase p110-alpha/p85-alpha (Homo sapiens) (UniProt P27986+P42336); assay: Inhibition of human PI3K p110alpha/p85alpha at 10 uM using PIP2 as substrate incubated for 10 mins followed by ATP addition and measured after 30 mins in presence of 10 uM ATP by HTRF assay; assay type: protein-complex assay
[8] = target: PI3-kinase p110-alpha/p85-alpha (Homo sapiens, UniProt P42336); assay: Inhibition of human PI3K p110alpha/p85alpha using PIP2 as substrate incubated for 10 mins followed by ATP addition and measured after 30 mins in presence of 10 uM ATP by HTRF assay; assay type: protein-complex assay
Chain of PI3-kinase p110-alpha/p85-alpha (P27986 whole entry): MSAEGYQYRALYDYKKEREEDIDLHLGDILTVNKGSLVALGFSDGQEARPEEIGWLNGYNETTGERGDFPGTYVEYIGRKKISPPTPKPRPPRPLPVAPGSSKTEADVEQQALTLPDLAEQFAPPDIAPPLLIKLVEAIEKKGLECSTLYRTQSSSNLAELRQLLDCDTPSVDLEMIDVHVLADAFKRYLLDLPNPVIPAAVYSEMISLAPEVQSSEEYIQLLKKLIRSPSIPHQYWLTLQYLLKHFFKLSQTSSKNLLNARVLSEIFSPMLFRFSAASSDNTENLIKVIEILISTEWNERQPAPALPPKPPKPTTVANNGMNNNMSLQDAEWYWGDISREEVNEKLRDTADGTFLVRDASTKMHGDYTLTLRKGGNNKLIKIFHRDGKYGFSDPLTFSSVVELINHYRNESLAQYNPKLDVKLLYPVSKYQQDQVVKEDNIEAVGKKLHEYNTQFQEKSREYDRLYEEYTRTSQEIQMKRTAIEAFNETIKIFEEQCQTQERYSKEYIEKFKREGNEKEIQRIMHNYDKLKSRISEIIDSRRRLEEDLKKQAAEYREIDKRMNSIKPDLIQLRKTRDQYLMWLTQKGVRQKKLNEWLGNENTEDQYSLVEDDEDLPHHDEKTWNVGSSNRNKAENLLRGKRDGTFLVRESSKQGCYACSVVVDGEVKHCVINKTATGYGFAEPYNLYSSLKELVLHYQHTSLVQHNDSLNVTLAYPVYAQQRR
Chain of PI3-kinase p110-alpha/p85-alpha (P42336 whole entry): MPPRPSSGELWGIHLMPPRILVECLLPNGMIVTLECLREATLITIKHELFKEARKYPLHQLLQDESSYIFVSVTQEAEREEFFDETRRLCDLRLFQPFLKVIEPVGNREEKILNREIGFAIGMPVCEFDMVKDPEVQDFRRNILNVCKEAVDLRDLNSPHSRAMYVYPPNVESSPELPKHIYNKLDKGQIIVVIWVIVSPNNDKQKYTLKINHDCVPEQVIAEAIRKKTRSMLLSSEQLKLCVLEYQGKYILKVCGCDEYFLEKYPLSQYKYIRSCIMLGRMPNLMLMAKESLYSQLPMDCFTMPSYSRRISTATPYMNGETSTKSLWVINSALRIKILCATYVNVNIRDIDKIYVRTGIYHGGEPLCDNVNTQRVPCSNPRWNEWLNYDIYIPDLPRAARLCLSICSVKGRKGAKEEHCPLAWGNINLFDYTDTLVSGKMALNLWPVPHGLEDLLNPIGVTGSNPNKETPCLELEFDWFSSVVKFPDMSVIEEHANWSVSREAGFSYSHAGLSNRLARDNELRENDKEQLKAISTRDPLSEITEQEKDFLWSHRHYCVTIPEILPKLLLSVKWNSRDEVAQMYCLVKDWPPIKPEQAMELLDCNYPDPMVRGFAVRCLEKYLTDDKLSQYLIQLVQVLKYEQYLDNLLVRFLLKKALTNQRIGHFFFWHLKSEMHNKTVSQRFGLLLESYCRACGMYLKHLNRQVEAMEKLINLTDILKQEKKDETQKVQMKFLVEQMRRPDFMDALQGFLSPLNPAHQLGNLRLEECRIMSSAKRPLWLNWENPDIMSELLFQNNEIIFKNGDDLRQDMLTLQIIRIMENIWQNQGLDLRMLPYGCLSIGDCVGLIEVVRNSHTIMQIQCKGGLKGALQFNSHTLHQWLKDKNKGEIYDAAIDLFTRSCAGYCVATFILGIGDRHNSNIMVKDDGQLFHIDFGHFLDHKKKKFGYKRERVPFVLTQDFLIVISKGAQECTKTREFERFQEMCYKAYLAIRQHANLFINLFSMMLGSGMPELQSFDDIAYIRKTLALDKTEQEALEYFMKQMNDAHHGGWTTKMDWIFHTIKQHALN

Row | Compound | viability at 48 h, 10 µM [1] [%] | half-life at 1 µM [2] [min] | solubility kinetic at 1.5 h [3] [µM] | viability at 10 µM (MDA-MB-468) [%] | pIC50 (MCF7 [4]) | viability at 10 µM (MCF7 [5]) [%] | inhibition [6] | viability at 10 µM (MDA-MB-231) [%] | inhibition [7] | pIC50 [8]
1 | Oc1cccc(-c2nc(N3CCOCC3)c3oc4ncccc4c3n2)c1 [PI-103] | 42 | 7.1 | 3.4 (≈ 1.18 µg/mL) | – | – | – | – | – | – | –
2 | O=C(Nc1ccc(CO)cc1)Nc1ccc(-c2nc(N3CCOCC3)c3ccccc3n2)cc1 | 86 | > 60 | 14.3 (≈ 6.51 µg/mL) | 60 | 6.70 | 7 | Active | 208 | Active | 8.62
3 | CC(=O)c1ccc(NC(=O)Nc2ccc(-c3nc(N4CCOCC4)c4ccccc4n3)cc2)cc1 | 20 | > 60 | 2 (≈ 0.935 µg/mL) | 42 | – | 22 | Active | 74 | Active | 7.78
4 | CNC(=O)c1ccc(NC(=O)Nc2ccc(-c3nc(N4CCOCC4)c4ccccc4n3)cc2)cc1 | 80 | > 60 | < 2 | 54 | 6.52 | 12 | Active | 66 | Active | 8.60
5 | N=C(N)NS(=O)(=O)c1ccc(NC(=O)Nc2ccc(-c3nc(N4CCOCC4)c4ccccc4n3)cc2)cc1 | 92 | > 60 | 6.1 (≈ 3.33 µg/mL) | 51 | 6.52 | 30 | Active | 152 | Active | 7.73
6 | N#Cc1cccc(-c2nc(N3CCOCC3)c3ccccc3n2)c1 | – | – | – | – | – | – | Active | – | Active | –
7 | O=C(Nc1ccc(-c2nc(N3CCOCC3)c3ccccc3n2)cc1)Nc1ccc(S(=O)(=O)Nc2nccs2)cc1 | 95 | > 60 | 3.1 (≈ 1.82 µg/mL) | 59 | 5.74 | 40 | Active | 140 | Active | 7.58
8 | CC(=O)c1ccc(Nc2nc(N3CCOCC3)c3ccccc3n2)cc1 | – | – | – | – | – | – | Active | – | Active | –
9 | O=C(Nc1ccc(CCO)cc1)Nc1ccc(-c2nc(N3CCOCC3)c3ccccc3n2)cc1 | 63 | 38.2 | 5.9 (≈ 2.77 µg/mL) | 74 | 6.52 | 7 | Active | 192 | Active | 8.85
10 | CCOC(=O)c1ccc(Nc2nc(N3CCOCC3)c3ccccc3n2)cc1 | – | – | – | – | – | – | Active | – | Active | –
11 | NS(=O)(=O)c1ccc(Nc2nc(N3CCOCC3)c3ccccc3n2)cc1 | – | – | – | – | – | – | Active | – | Active | –
12 | N=C(N)NS(=O)(=O)c1ccc(Nc2nc(N3CCOCC3)c3ccccc3n2)cc1 | – | 44.9 | 22.7 (≈ 9.7 µg/mL) | – | – | – | Active | – | Active | 5.23
13 | CNC(=O)Nc1ccc(-c2nc(N3CCOCC3)c3ccccc3n2)cc1 | 71 | 8 | 192 (≈ 69.8 µg/mL) | 96 | – | 34 | Active | 180 | Active | 6.73
14 | O=C(NCCO)Nc1ccc(-c2nc(N3CCOCC3)c3ccccc3n2)cc1 | 95 | 53.1 | 200 (≈ 78.7 µg/mL) | 65 | 6.15 | 31 | Active | 146 | Active | 6.73
15 | O=C(O)c1cccc(-c2nc(N3CCOCC3)c3ccccc3n2)c1 | – | – | – | – | – | – | Active | – | Active | –
16 | O=C(Nc1ccc(-c2nc(N3CCOCC3)c3ccccc3n2)cc1)Nc1cccc(CO)c1 | 94 | > 60 | 8.2 (≈ 3.74 µg/mL) | 47 | 6.52 | 13 | Active | 138 | Active | 8.14
17 | O=S(=O)(Nc1ccccn1)c1ccc(Nc2nc(N3CCOCC3)c3ccccc3n2)cc1 | – | – | – | – | – | – | Active | – | Active | –
18 | CS(=O)(=O)Nc1ccc(NC(=O)Nc2ccc(-c3nc(N4CCOCC4)c4ccccc4n3)cc2)cc1 | 38 | 60 | 6.9 (≈ 3.58 µg/mL) | 66 | – | 8 | Active | 137 | Active | 8.21
19 | O=C(Nc1ccc(-c2nc(N3CCOCC3)c3ccccc3n2)cc1)Nc1cncnc1 | 88 | 24.5 | 2.7 (≈ 1.15 µg/mL) | 56 | 5.80 | 21 | – | 138 | – | 6.94
20 | O=S(=O)(Nc1ncccn1)c1ccc(Nc2nc(N3CCOCC3)c3ccccc3n2)cc1 | – | – | – | – | – | – | Active | – | Active | –
21 | O=C(Nc1ccccc1)Nc1ccc(-c2nc(N3CCOCC3)c3ccccc3n2)cc1 | 99 | > 60 | 8.1 (≈ 3.45 µg/mL) | 80 | 5.92 | 35 | Active | 140 | Active | 7.92
22 | NS(=O)(=O)c1ccc(NC(=O)Nc2ccc(-c3nc(N4CCOCC4)c4ccccc4n3)cc2)cc1 | 84 | > 60 | < 2 | 33 | 6.70 | 8 | Active | 114 | Active | 8.47
23 | Oc1ccc(-c2nc(N3CCOCC3)c3ccccc3n2)cn1 | – | – | – | – | – | – | Active | – | Active | –
